# Results collected from several papers.
# pIC50: −log10 of the molar value.
# CYP1A2: Cytochrome P450 1A2 (CYP1A2, Homo sapiens, UniProt P05177)
# CYP3A4: Cytochrome P450 3A4 (CYP3A4, Homo sapiens, UniProt P08684)
SMILES,tested on,assay,test system,setting,measurement,value
COC(=O)C1CCN(C(=O)c2ccc(NCc3cnc4nc(N)nc(N)c4n3)cc2)CC1,CYP1A2,"enzyme activity, inhibitor, luciferase",,10 µM,inhibition,-8.49%
CCCCCCCC(=O)N[C@@H](CCCCN)C(=O)N[C@@H](CCCCN)C(=O)N[C@@H](C)C(=O)N[C@@H](CC(C)C)C(=O)N[C@@H](CCCCN)C(=O)N[C@@H](CC(C)C)C(=O)N[C@@H](C)C(=O)N[C@@H](CCCCN)C(=O)N[C@@H](CCCCN)C(=O)N1CCC[C@H]1C(=O)N[C@@H](CC(C)C)C(=O)N[C@@H](CCCCN)C(=O)N[C@@H](CC(C)C)C(=O)N[C@@H](CC(C)C)C(=O)N[C@@H](CCCCN)C(N)=O,,,"female CD-1 mouse, blood","intravenous, 10 mg/kg, single dose",Cmax,6950 ng/mL
O=c1[nH]cnc2c1nnn2-c1cccc(Cl)c1,BHK-21,"cell growth or viability, MTT",,,CC50,> 1000 µM
Cc1cc(C)nc(Nc2ncc(C(=O)NCCc3c(C)[nH]c4ccccc34)cn2)c1,,metabolic stability,"cynomolgus monkey, liver microsomes",1 µM,microsomal CLint,99 µL/min/mg
NC(=O)C(NC(=O)C1CC(c2ccccc2)C1)c1ccccc1 (centres unmarked),BHK-21,"cell growth or viability, MTT",,,CC50,> 100 µM
CCC[C@@](N)(CO)CCc1ccc(OCCCCCC(C)C)cc1,CYP1A2,"enzyme activity, inhibitor",,,pIC50,< 4.30
NCCc1ccccn1,CYP3A4,thermal stability,,,ΔTm,-0.1 °C
O=C(O)C(F)(F)C(F)(F)C(F)(F)C(F)(F)C(F)(F)C(F)(F)C(F)(F)F,"Solute carrier organic anion transporter family member 1B1 (SLCO1B1, Homo sapiens, UniProt Q9Y6L6)","transporter uptake, substrate",CHO,"1 min, pH 7.4",Km,52.6 µM
Cc1ccccc1/C=C1/SC(=O)NC1=O,BHK-21,"cell growth or viability, MTT",,,CC50,> 100 µM
COC(=O)C1CCN(C(=O)c2ccc(N(C)Cc3cnc4nc(N)nc(N)c4n3)cc2)CC1,CYP3A4,"enzyme activity, inhibitor, luciferase",,10 µM,inhibition,-17.4%
Cc1cccc(F)c1N1CCC(N2Cc3cn(CC(C)(F)F)nc3N(Cc3ccccc3C(F)(F)F)C2=O)CC1,CYP3A4,"enzyme activity, inhibitor","human, liver microsomes",midazolam probe,pIC50,< 5.00
N[C@@H](Cc1ccccc1)C(=O)N1CCC(C(=O)N[C@H](C(=O)O)c2ccccc2)CC1,BHK-21,"cell growth or viability, MTT",,,CC50,> 100 µM
C[C@]12CC[C@H](n3ccnc3)CC1=CC[C@@H]1[C@@H]2CC[C@]2(C)C(n3cnc4ccccc43)=CC[C@@H]12.Cl.Cl,,,"male CD-1 mouse, plasma","oral, 10 mg/kg",Cmax,1510 ng/mL
CCS(=O)(=O)N1CC(CC#N)(n2cc(-c3ncnc4[nH]ccc34)cn2)C1,Vero,"cell growth or viability, resazurin",,,CC50,> 60 µM
